MPTP inh: inhibitors of mitochondrial permeability transition pore | 1.4% of 360,000 active | AID 602449 | inhibition, % at 10 µM | isolated mouse mitochondria, Ca2+ swelling absorbance, 30 min;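 active = inhibition of 50% or more, scaled per plate between neutral and stimulator controls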;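 note: 0% = DMSO wells given calcium and 100% = 1 mM EGTA wells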
GRIN3A LBD mod: modulates the human NR3A ligand-binding domain; NR3A LBD differential scanning fluorimetry, Tm shift; 0% = protein alone, 100% = glycine-bound protein; Tm shift relative to glycine control, % at 25 µM; AID 1259313; 2.5% of 340,000 active;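 active = melting temperature shift of at least 10% of the positive control shift, at one fixed dose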
EBI2 block: EBI2 (human) antagonism. P32249. AID 651636. inhibition, % at 5 µM. EBI2 beta-arrestin recruitment, luminescence, 7a,25-OHC stimulated. 0.81% of 360,000 active; in the data active = inhibition above about 38%;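 note: enzyme fragment complementation signal reports receptor beta-arrestin coupling in cells; 0% = agonist plus DMSO wells and 100% = wells without agonist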
Target sequence (P32249 whole entry, looked up, the tested form may be a part): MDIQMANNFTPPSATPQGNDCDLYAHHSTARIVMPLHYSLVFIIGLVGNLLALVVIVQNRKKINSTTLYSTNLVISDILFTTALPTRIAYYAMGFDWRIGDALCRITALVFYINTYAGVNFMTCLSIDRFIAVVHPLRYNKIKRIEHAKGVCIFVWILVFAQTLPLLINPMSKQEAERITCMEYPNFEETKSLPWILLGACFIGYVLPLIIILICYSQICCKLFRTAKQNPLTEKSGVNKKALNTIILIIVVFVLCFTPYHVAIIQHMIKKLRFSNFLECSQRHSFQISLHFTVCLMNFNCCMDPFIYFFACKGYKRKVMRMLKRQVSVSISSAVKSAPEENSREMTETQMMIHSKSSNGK
SENP1 inh: blocks the human SENP1 SUMO protease catalytic domain; recombinant SENP1 catalytic domain, CyPet-SUMO1-YPet FRET cleavage; inhibition, % at 10 µM; 0.21% of 360,000 active; AID 624204;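 active = inhibition at least 30% at 10 µM, raw YFP signal under a set limit, fluorescence ratio 0.5 to 1.5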;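 note: 0% = enzyme with DMSO and 100% = no enzyme wells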
Target sequence (Q9P0U3 419-644 limits assumed): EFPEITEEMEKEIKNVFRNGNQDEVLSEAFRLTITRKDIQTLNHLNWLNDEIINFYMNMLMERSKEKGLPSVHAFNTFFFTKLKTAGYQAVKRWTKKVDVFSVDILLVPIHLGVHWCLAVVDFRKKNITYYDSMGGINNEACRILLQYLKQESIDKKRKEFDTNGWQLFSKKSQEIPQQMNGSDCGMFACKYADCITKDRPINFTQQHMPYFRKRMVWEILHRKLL
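Test system: hSENP1 catalytic domain, recombinant; Amount: 20 pM final SENP1 enzyme; Medium: Tris pH 8 buffer plus EDTA, NaCl, BME, BSA, NP40, catalase; Schedule: 50 min enzyme reaction, room temperature, light-protected; Technique: FRET fluorescence in CFP and YFP emission channels; Controls: no-enzyme wells low, DMSO-plus-enzyme wells high control.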
MPTP counter: mitochondrial membrane potential, counter-screen; shares compounds with MPTP inh; isolated mitochondria, Rhodamine 123 fluorescence; inhibition, % at 10 µM; 78% of 5,000 active; AID 624504; in the data active = inhibition above about 22%;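 note: 0% = DMSO vehicle and 100% = positive control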
MPTP abs DR: dose response confirmation of mitochondrial permeability transition pore inhibitors. shares compounds with MPTP inh. isolated mitochondria swelling, absorbance. IC50, µM. 58% of 780 active. AID 651561; in the data active = IC50 below about 20 µM
MPTP cs DR: MPTP inhibitor counter-screen activity, dose response. shares compounds with MPTP inh. isolated mitochondria counterscreen, fluorescence read-out. IC50, µM. 49% of 780 active. AID 651564; in the data active = IC50 below about 80 µM
Starred values were filed as active, the others as inactive; i = inactive; · = no result shown. Hits are enriched below; roughly 4.4% of the tested compounds scored in any of these assays.

SMILES | MPTP inh | GRIN3A LBD mod | EBI2 block | SENP1 inh | MPTP counter | others
CCc1ccc(C(O)c2ncc(-c3ccc(Cl)cc3)[nH]2)cc1 (centres undefined) | 10 | · | 15 | 1 | ·
COc1ccc(OCCOC(=O)c2[nH]c(C)c(C(C)=O)c2C)cc1 | 56* | 3 | 3 | 0 | 31*
O=C(Nc1ncc(Cc2cc(Cl)ccc2Cl)s1)c1ccc([N+](=O)[O-])cc1 | 51* | -5 | 12 | 1 | -4 | MPTP abs DR=>100;MPTP cs DR=<2.5*
Cc1cc(N2CCC(C)CC2)nc(-c2ccccc2O)n1 | 2 | 0 | -20 | 0 | ·
Cc1noc(NS(=O)(=O)c2ccc(NC(=O)Nc3ccc(Cl)c(Cl)c3)cc2)c1C | 84* | 36* | -9 | 0 | 75*
O=c1cc(C(F)(F)F)[nH]c2ccc(C(F)(F)F)cc12 | 61* | -1 | -5 | 0 | 82*
Cc1noc(C)c1S(=O)(=O)N1CCC(C(=O)NCCC2=CCCCC2)CC1 | -1 | 1 | 4 | -2 | ·
O=C(NNS(=O)(=O)c1ccc(F)cc1F)C1Cc2c(ccc3ccccc23)O1 (centres undefined) | 73* | -2 | 8 | 0 | 52*
COc1ccc(/C=C/C(=O)Oc2cccc(/C=N/NC(=O)c3cccc(F)c3)c2)cc1 | 0 | 1 | 25 | 0 | ·
COC(/C(=N/O)c1ccc(Cl)cc1)c1ccccc1 (centres undefined) | 68* | -5 | 6 | 2 | 76*
O=S(=O)(Nc1ncnc2sc3c(c12)CCC3)c1cc(F)ccc1F | 3 | -2 | -4 | -4 | ·
COc1ccc(Cl)cc1NC(=O)C(C)OC(=O)Cn1cc(C(F)(F)F)ccc1=O (centres undefined) | 1 | 0 | 10 | 1 | ·
O=C(Nc1ccc2c(c1)OCO2)c1csc([C@@H]2C[C@H](O)[C@@H](CO)O2)n1 | -3 | · | -1 | -1 | ·
Cc1cccc(CSCCNC(=S)Nc2ccccc2)c1 | 82* | -4 | -16 | 1 | 79*
O=C(c1ccncc1)c1ccc(NC(=O)c2cccs2)cc1 | -2 | 0 | 2 | 2 | ·
CC(=O)c1ccc(NC(=O)c2ccc(C)c(S(=O)(=O)N3CCOCC3)c2)cc1 | 1 | 0 | 6 | 0 | ·
COc1ccc(-c2[nH]ncc2-c2ccc(Cl)cc2)c(O)c1 | 5 | 1 | -8 | -1 | ·
CCc1cc(C(=O)N(Cc2ccccc2)c2c(N)n(CCOC)c(=O)[nH]c2=O)sc1C | 1 | -3 | -3 | 1 | ·
COc1cc2c(cc1NC(=S)Nc1cccc(C(F)(F)F)c1)oc1ccccc12 | 94* | 29* | 2 | -1 | 80*
O=C(Nc1ccncc1)c1ccc2c(c1)C(=O)N(C1CCCCC1)C2=O | 91* | 3 | 5 | 0 | 97*
CCN(CC)c1ccc(C(=O)OCC(=O)NC(C)(C)C)cc1 | 0 | -2 | 4 | -1 | ·
COC(=O)c1ccccc1COc1cccn2c(N(C)CC3CC3)c(C)nc12 | 67* | · | 25 | -18 | 97*
O=C(Nc1cc(Oc2ccc(Cl)cc2)cc([N+](=O)[O-])c1)c1ccco1 | 91* | 22* | 9 | 1 | 74*
Cc1c(/C=N\NC(=O)c2ccc([N+](=O)[O-])cc2)cnn1C | -1 | -4 | 0 | -1 | ·
COc1ccc(CNC(=O)CN2CCN(S(=O)(=O)c3cc(Br)ccc3Br)CC2)cc1OC | 0 | -1 | 12 | 0 | ·
SMILES | MPTP inh | GRIN3A LBD mod | EBI2 block | SENP1 inh | MPTP counter | others
NS(=O)(=O)c1ccc(NC(=O)c2cc(Cl)ccc2Cl)cc1 | 5 | -1 | 9 | 3 | ·
O=S(=O)(NC1CC(NS(=O)(=O)OCC(Cl)(Cl)Cl)C2CCCCC12)OCC(Cl)(Cl)Cl (centres undefined) | 70* | 9 | -7 | 1 | 102*
CC(C)CCSc1cc(NCCO)c([N+](=O)[O-])c2nonc12 | 5 | -5 | 14 | -14 | ·
COc1ccccc1C(CNC(=O)C(C)(C)Oc1ccc(Cl)cc1)N1CCCC1 (centres undefined) | 0 | 1 | -13 | 0 | ·
N=c1c(-c2nc3ccccc3[nH]2)cc(C(=O)c2cccs2)nn1-c1ccccc1 | 91* | -15 | 12 | -5 | 39*
O=C(COC(=O)c1cc(S(=O)(=O)Nc2ccccc2Cl)ccc1O)Nc1ccc(F)c(F)c1F | 68* | 4 | -5 | 1 | 85*
C/C(Cc1ccccc1)=N\NC(=O)CNC(=O)Cc1ccccc1 | 5 | -2 | 1 | 0 | ·
Cc1c(CC(=O)O)c(=O)oc2c(C)c(OCc3ccccc3Br)ccc12 | 1 | -1 | -10 | -5 | ·
COc1cc2ccccc2cc1C(=O)N(CCN(C)C)c1nc2c(OC)ccc(OC)c2s1 | 67* | 1 | 0 | 0 | -8 | MPTP abs DR=>100;MPTP cs DR=52*
NS(=O)(=O)c1ccc(CNC(=O)c2scc3c2CCCC3)cc1 | 0 | -2 | 1 | 3 | ·
CCC(=O)N1N=C(c2ccc(NS(C)(=O)=O)cc2)CC1c1ccc(N(C)C)cc1 (centres undefined) | 0 | -2 | -11 | -38 | ·
CC(C)(C)C(C(=O)Oc1ccccc1)c1ccccc1 (centres undefined) | 8 | -1 | -4 | 2 | ·
Cc1ccc(-c2noc(CCC(=O)N3CCN(c4cc(C)ccc4C)CC3)n2)cc1 | 2 | 3 | -12 | -1 | ·
Oc1ccccc1N1CCN(C(=S)Nc2ccc(SC(F)F)cc2)CC1 | 0 | -2 | -12 | 1 | ·
CCOc1ccc(NC(=O)c2ccccc2NS(=O)(=O)c2ccc(F)cc2)c([N+](=O)[O-])c1 | 92* | 4 | -4 | 2 | 94*
CCOc1ccc(NS(=O)(=O)c2cc(C(=O)N3CCCC3)ccc2Cl)cc1 | 0 | 1 | 7 | 2 | ·
CC(C)C(=O)N[C@H]1CCC2C3CC=C4C[C@@H](O)CC[C@]4(C)C3CC[C@@]21C (some centres undefined) | 1 | 0 | 14 | -1 | ·
CCOC(=O)C(Oc1ccc(=O)n(-c2ccccc2)n1)C(C)=O (centres undefined) | 0 | -7 | 0 | 0 | ·
CCN1/C(=C/c2ccc3cc(C)ccc3[n+]2CC)Sc2ccc3sccc3c21 | 80* | 1 | 3 | 58* | 87*
Fc1ccc(CNC(=S)Nc2ccc(OC(F)F)cc2)cc1 | 76* | -2 | 6 | 1 | 96*

Bioassay records: PubChem BioAssay, Sanford-Burnham Center for Chemical Genomics
